Activity calls are given as the source filed them. No cut-off for these calls is given here.
Tests used:
[1] = molecular target: T1, Human immunodeficiency virus type 1 reverse transcriptase (Human immunodeficiency virus 1, UniProt Q72547); assay: Inhibition of DNA polymerase activity of HIV1 reverse transcriptase
[2] = Cytotoxicity against Jurkat cells by XTT assay; assay type: cell-based; settings: human
How it was run: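 Jurkat cells; XTT read-out, absorbance 450 nm with 620 nm reference. CC50 = concentration reducing viability by 50% versus inhibitor-free control.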

[3] = Inhibition of RNase H activity of HIV1 reverse transcriptase; parameters: species or system Human immunodeficiency virus 1
How it was run: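 FRET assay: RT (6 nM) with fluorescein-RNA/DNA-dabcyl hybrid substrate, 1 mM DTT, ± inhibitor; fluorescence read after 30 min at 37 °C. Triplicates; IC50 interpolated from dose-response curves.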

[4] = molecular target: Human immunodeficiency virus type 1 reverse transcriptase (Human immunodeficiency virus 1) (UniProt Q72547); assay: Inhibition of reverse transcriptase binding to DNA assessed as formation of RT-DNA complex by gel mobility shift assay
How it was run: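 RT 1.5 pmol preincubated 10 min at 4 °C with compound at 250 and 625 µM final. Then 0.12 pmol 5'-32P-labeled 54-nt duplex DNA added, in 10 mM HEPES, 30 mM ammonium sulfate, 0.25 mM DTT, 0.1 mg/mL BSA, pH 8.0; 10 min 32 °C. Run on nondenaturing 6.5% polyacrylamide gel, TBE, 4 °C; autoradiography.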

[5] = molecular target: T1, Human immunodeficiency virus type 1 reverse transcriptase; assay: Inhibition of HIV1 wild type p66/p51 reverse transcriptase
How it was run: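 BH-10-derived p66/p51 RT, C-terminal His6 on p66, expressed in bacteria, Ni-NTA then cation exchange purified. Substrate mix: 50 µg/mL poly(rA)·oligo(dT)12-18, 50 µM dTTP, [3H]dTTP; 30 min 37 °C.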

[6] = Inhibition of drug-resistant reverse transcriptase […] mutant; parameters: species or system Human immunodeficiency virus 1
[7] = Inhibition of drug-resistant reverse transcriptase L100I-K103 mutant; parameters: species or system Human immunodeficiency virus 1
How it was run: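 p66/p66 homodimer HIV-1 RT double mutant (His-tagged, E. coli-expressed, Ni-NTA purified). DNA polymerase activity: [3H]dTTP incorporation into poly(rA)n·oligo(dT)12-18. DMSO serial dilutions of inhibitor plus 14 ng RT in Tris-HCl pH 7.5/KCl/MgCl2, 10 min on ice, then substrate added, 30 min at 37 °C, scintillation counting. IC50 from a four-parameter logistic fit, from at least two experiments.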

[8] = test system: Human immunodeficiency virus 1; assay: Inhibition of DNA polymerase activity of reverse transcriptase pre-incubated with drug assessed as impairment of primer elongation by DNA polymerase primer-extension assay
How it was run: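 Primer extension: 5′-32P-labelled 15-mer primed on circular φX174am3 template (4 nM T/P). RT (1.6 nM) preincubated 30 min on ice, with inhibitor before T/P addition, or with T/P for 5 min before inhibitor. Buffer 6.6 mM Tris-HCl pH 8.0, 4 mM DTT, 6 mM MgCl2, 33 mM NaCl, BSA, 20 µM each dNTP. Run 30 min at 37 °C; products resolved on gel and viewed by autoradiography.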

Structure (SMILES) | IC50 [1] | CC50 [2] | IC50 [3] | further results
N#CCC(=O)c1ccc(Cl)c(Br)c1 | > 312 µM |  |  | 
N#CCC(=O)c1cccc(Cl)c1 | 4.1 µM | > 312 µM | 28 µM | 
NC(=O)c1[nH]cnc1-c1ccc(Cl)c(Br)c1 | 9.9 µM | 213 µM | 41 µM | Activity [4]: inactive; IC50 [5]: 9.9 µM; IC50 [6]: 26.4 µM; IC50 [7]: 19.8 µM
NC(=O)c1[nH]cnc1-c1cccc(C(=O)c2ccccc2)c1 | > 312 µM |  |  | 
NC(=O)c1sc(N)nc1-c1cccc(-c2ccccc2)c1 | 59.2 µM | 244 µM | 249 µM | 
NC(=O)c1sc(N)nc1-c1cccc(C(=O)c2ccccc2)c1 | 44.1 µM | > 312 µM | > 312 µM | 
NC(=O)c1[nH]cnc1-c1cccc(-c2ccccc2)c1 | > 312 µM |  |  | 
NC(=O)c1scnc1-c1ccc(Cl)c(Br)c1 | 87.5 µM |  |  | 
NC(=O)c1[nH]cnc1-c1ccccc1 | 300 µM |  |  | 
NC(=O)c1scnc1-c1cccc(-c2ccccc2)c1 | > 312 µM |  |  | 
N#CCC(=O)Cc1cccc(I)c1 | 3.5 µM | 247 µM | 20 µM | Activity [4]: inactive; IC50 [5]: 3.5 µM; IC50 [6]: 9.9 µM; Activity [8]: Active; IC50 [7]: 9.4 µM
CCOP(=O)(OCC)Oc1cccc(C(=O)CC#N)c1 | 64.3 µM | > 312 µM | 112 µM | 
NC(=O)CC(=O)c1cccc(I)c1 | 29.6 µM | > 312 µM | > 312 µM | 
NC(=O)CC(=O)c1cccc(-c2ccccc2)c1 | > 312 µM |  |  | 
NC(=O)c1sc(N)nc1-c1ccccc1 | 80.7 µM | > 312 µM | > 312 µM | 
Cc1ccnc2c1NC(=O)c1cccnc1N2C1CC1 |  |  |  | Activity [4]: inactive; Activity [8]: Active
NC(=O)c1scnc1-c1ccccc1 | 283 µM |  |  | 
NC(=O)c1scnc1-c1cccc(C(=O)c2ccccc2)c1 | 16.3 µM | > 312 µM | 77 µM | 
NC(=O)CC(=O)c1cccc(C(=O)c2ccccc2)c1 | > 312 µM |  |  | 
N#CCC(=O)c1cccc(I)c1 | > 312 µM |  |  | 
NC(=O)c1sc(N)nc1-c1cccc(I)c1 | 125 µM |  |  | 
NC(=O)c1[nH]cnc1-c1cccc(Cl)c1 | 79.8 µM | > 312 µM | > 312 µM | 
N#CCC(=O)c1cccc(-c2ccccc2)c1 | 33.4 µM | 233 µM | 84 µM | 
NC(=O)c1sc(N)nc1-c1ccc(Cl)c(Br)c1 | 118 µM |  |  | 
NC(=O)CC(=O)c1cccc(Cl)c1 | > 312 µM |  |  | 
NC(=O)c1sc(N)nc1-c1cccc(Cl)c1 | 54.4 µM | > 312 µM | > 312 µM | 
C[C@@H]1CC=C2[C@@H](CCC[C@@]2(C)CC[C@@]2(C)C3=CCCC(C)(C)[C@H]3CC[C@@H]2C)[C@]1(C)Cc1cc(OS(=O)(=O)O)ccc1OS(=O)(=O)O |  |  |  | Activity [4]: Active
N#CCC(=O)c1cccc(C(=O)c2ccccc2)c1 | 9.8 µM | 251 µM | 98 µM | 
NC(=O)c1scnc1-c1cccc(I)c1 | > 312 µM |  |  | 

— ChEMBL document CHEMBL1139885, “De novo parallel design, synthesis and evaluation of inhibitors against the reverse transcriptase of human immunodeficiency virus type-1 and drug-resistant variants” (J Med Chem, 2007)
